Measurements as given in ChEMBL document CHEMBL1146308 (Bioorg Med Chem, 2007).
The source made the active and inactive calls. No cut-off for these calls is given here.

How the values were obtained:
Rattus norvegicus = organism: Rattus norvegicus; test: Selectivity ratio of IC50 for rat BuChE to rat IC50 for AchE
In short: (§1)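 Modified Ellman colorimetric cholinesterase assay. The AChE source was rat cortex homogenate and the BuChE source was rat serum. Inhibition was measured against each enzyme, and selectivity was taken as the BuChE IC50 over the AChE IC50.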

Acetylcholinesterase = target: T1, Acetylcholinesterase (Rattus norvegicus, UniProt P37136); test: Inhibition of AChE in rat cortex […]
T1 sequence (P37136 whole entry): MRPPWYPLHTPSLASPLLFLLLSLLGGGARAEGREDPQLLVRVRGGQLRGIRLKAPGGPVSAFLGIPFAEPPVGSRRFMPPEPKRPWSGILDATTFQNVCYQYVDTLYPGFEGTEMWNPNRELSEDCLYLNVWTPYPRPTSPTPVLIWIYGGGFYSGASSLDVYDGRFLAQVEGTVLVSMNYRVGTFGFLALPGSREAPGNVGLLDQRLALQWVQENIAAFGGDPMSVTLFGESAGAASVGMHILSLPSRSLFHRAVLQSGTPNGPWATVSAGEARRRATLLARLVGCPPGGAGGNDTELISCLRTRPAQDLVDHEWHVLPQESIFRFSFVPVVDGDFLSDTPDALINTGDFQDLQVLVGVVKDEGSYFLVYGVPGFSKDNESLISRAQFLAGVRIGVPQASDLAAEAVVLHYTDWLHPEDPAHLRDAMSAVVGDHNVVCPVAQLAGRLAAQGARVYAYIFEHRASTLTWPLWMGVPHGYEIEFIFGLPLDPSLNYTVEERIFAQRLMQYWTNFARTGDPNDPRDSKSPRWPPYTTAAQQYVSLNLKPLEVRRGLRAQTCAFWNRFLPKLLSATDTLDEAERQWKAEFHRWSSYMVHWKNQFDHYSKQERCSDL

Butyrylcholinesterase = Butyrylcholinesterase (Rattus norvegicus, UniProt Q9JKC1); test: Inhibition of BuChE in rat serum; assay type: cell-free; in short: as §1
Chain of Butyrylcholinesterase (Q9JKC1 whole entry): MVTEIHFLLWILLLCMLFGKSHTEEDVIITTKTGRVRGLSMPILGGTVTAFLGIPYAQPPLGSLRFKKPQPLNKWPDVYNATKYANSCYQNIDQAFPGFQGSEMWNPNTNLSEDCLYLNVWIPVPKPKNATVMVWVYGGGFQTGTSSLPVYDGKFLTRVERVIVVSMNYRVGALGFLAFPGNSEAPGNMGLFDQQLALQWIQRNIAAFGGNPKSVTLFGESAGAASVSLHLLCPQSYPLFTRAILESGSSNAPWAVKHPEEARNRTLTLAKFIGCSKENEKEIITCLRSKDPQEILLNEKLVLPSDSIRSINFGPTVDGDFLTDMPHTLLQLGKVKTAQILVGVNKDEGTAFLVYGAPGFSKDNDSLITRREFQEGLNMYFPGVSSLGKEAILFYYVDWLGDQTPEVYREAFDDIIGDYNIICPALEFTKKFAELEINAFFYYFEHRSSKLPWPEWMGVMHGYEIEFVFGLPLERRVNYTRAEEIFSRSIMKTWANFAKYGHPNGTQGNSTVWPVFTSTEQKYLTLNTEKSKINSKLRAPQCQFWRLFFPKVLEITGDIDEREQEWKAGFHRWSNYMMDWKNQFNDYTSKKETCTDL

PC-12 [1] = test: Inhibition of amyloid beta peptide-induced redox disequilibrium assessed as increase in GSHPx activity in PC12 cells; assay type: functional, cell-based; details: Rattus norvegicus
PC-12 [2] = test: Inhibition of staurosporine-induced apoptosis in PC12 cells; assay type: functional, cell-based; details: Rattus norvegicus
PC-12 [3] = test: Inhibition of amyloid beta peptide-induced redox disequilibrium assessed as decrease in MDA level in PC12 cells; assay type: functional, cell-based; details: Rattus norvegicus
PC-12 [4] = test: Reduction of amyloid beta peptide-induced cytotoxicity in PC12 cells; assay type: functional, cell-based; details: Rattus norvegicus
PC-12 [5] = test: Inhibition of amyloid beta peptide-induced redox disequilibrium assessed as decrease in SOD activity in PC12 cells; assay type: functional, cell-based; details: Rattus norvegicus
Mus musculus = organism: Mus musculus; test: Neuroprotection against scopolamine-induced spartial performance deficits in mouse by water maze test; assay type: functional, organism-based

| SMILES | Ratio IC50 (Rattus norvegicus) | IC50 (Acetylcholinesterase) [nM] | also measured |
| --- | --- | --- | --- |
| CC1=C[C@H]2Cc3[nH]c(=O)ccc3[C@@]3(C1)[C@@H]2CCCN3C(=O)CCN(C)CCCCCCCCCCCCN(C)CCC(=O)N1CCC[C@@H]2[C@H]3C=C(C)C[C@]21c1ccc(=O)[nH]c1C3 | 3830 | 23.1 | IC50 (Butyrylcholinesterase): 88400 nM |
| CC1=C[C@H]2Cc3[nH]c(=O)ccc3[C@@]3(C1)[C@@H]2CCCN3CCCN(C)CCCCCCN(C)CCCN1CCC[C@@H]2[C@H]3C=C(C)C[C@]21c1ccc(=O)[nH]c1C3 |  | 33.6 |  |
| CC1=C[C@H]2Cc3[nH]c(=O)ccc3[C@@]3(C1)[C@@H]2CCCN3C(=O)CN(C)CCCCCCCCN(C)Cc1ccccn1 |  | 41.2 |  |
| CC1=C[C@H]2Cc3[nH]c(=O)ccc3[C@@]3(C1)[C@@H]2CCCN3C(=O)CN(C)CCCCCCCCN(C)Cc1ccc(F)cc1 |  | 56.5 |  |
| CC1=C[C@H]2Cc3[nH]c(=O)ccc3[C@@]3(C1)[C@@H]2CCCN3C(=O)CCN1CCCN(CCC(=O)N2CCC[C@@H]3[C@H]4C=C(C)C[C@]32c2ccc(=O)[nH]c2C4)CC1 |  | 179 |  |
| CC1=C[C@H]2Cc3[nH]c(=O)ccc3[C@@]3(C1)[C@@H]2CCCN3C(=O)CN(C)CCCCCCCCCCN(C)Cc1ccncc1 |  | 50 |  |
| CC1=C[C@H]2Cc3[nH]c(=O)ccc3[C@@]3(C1)[C@@H]2CCCN3C(=O)CCN1CCN(CCC(=O)N2CCC[C@@H]3[C@H]4C=C(C)C[C@]32c2ccc(=O)[nH]c2C4)CC1 |  | 170 |  |
| CC1=C[C@H]2Cc3[nH]c(=O)ccc3[C@@]3(C1)[C@@H]2CCCN3C(=O)CCN(C)CCCCCCN(C)CCC(=O)N1CCC[C@@H]2[C@H]3C=C(C)C[C@]21c1ccc(=O)[nH]c1C3 | 1890 | 35.9 | IC50 (Butyrylcholinesterase): 67900 nM |
| CC1=C[C@H]2Cc3[nH]c(=O)ccc3[C@@]3(C1)[C@@H]2CCCN3CCCN1CCCN(CCCN2CCC[C@@H]3[C@H]4C=C(C)C[C@]32c2ccc(=O)[nH]c2C4)CC1 |  | 332 |  |
| CC1=C[C@H]2Cc3[nH]c(=O)ccc3[C@@]3(C1)[C@@H]2CCCN3CCCN(C)CCCCCCCCCCN(C)CCCN1CCC[C@@H]2[C@H]3C=C(C)C[C@]21c1ccc(=O)[nH]c1C3 |  | 26.2 |  |
| CC1=C[C@H]2Cc3[nH]c(=O)ccc3[C@@]3(C1)[C@@H]2CCCN3C(=O)CN(C)CCCCCCCCCCN(C)Cc1cccc2ccccc12 |  | 121 |  |
| CC1=C[C@H]2Cc3[nH]c(=O)ccc3[C@@]3(C1)[C@@H]2CCCN3CCN1CCCN(CCN2CCC[C@@H]3[C@H]4C=C(C)C[C@]32c2ccc(=O)[nH]c2C4)CC1 | 573 |  |  |
| CC1=C[C@H]2Cc3[nH]c(=O)ccc3[C@@]3(C1)[C@@H]2CCCN3C(=O)CN(C)CCCCCCCCCCN(C)Cc1cccnc1 |  |  | IC50 (Butyrylcholinesterase): 12900 nM |
| COc1ccccc1CN(C)CCCCCCCCCCN(C)CC(=O)N1CCC[C@@H]2[C@H]3C=C(C)C[C@]21c1ccc(=O)[nH]c1C3 | 410 | 21.1 | IC50 (Butyrylcholinesterase): 8650 nM |
| CC1=C[C@H]2Cc3[nH]c(=O)ccc3[C@@]3(C1)[C@@H]2CCCN3C(=O)CCN(C)CCCCCCCCN(C)CCC(=O)N1CCC[C@@H]2[C@H]3C=C(C)C[C@]21c1ccc(=O)[nH]c1C3 | 3400 | 18.5 | IC50 (Butyrylcholinesterase): 63000 nM |
| CC1=C[C@H]2Cc3[nH]c(=O)ccc3[C@@]3(C1)[C@@H]2CCCN3CCN(C)CCN(C)CCN1CCC[C@@H]2[C@H]3C=C(C)C[C@]21c1ccc(=O)[nH]c1C3 |  | 3480 |  |
| CC1=C[C@H]2Cc3[nH]c(=O)ccc3[C@@]3(C1)[C@@H]2CCCN3C(=O)CCN(C)CCCCCCCCCCN(C)CCC(=O)N1CCC[C@@H]2[C@H]3C=C(C)C[C@]21c1ccc(=O)[nH]c1C3 | 5510 | 11.8 | Activity (PC-12 [1]): Active; Activity (PC-12 [2]): Active; Activity (PC-12 [3]): Active; Activity (PC-12 [4]): Active; Activity (PC-12 [5]): Active; Activity (Mus musculus): Active; IC50 (Butyrylcholinesterase): 65000 nM |
| CC1=C[C@H]2Cc3[nH]c(=O)ccc3[C@@]3(C1)[C@@H]2CCCN3C(=O)CN1CCN(CC(=O)N2CCC[C@@H]3[C@H]4C=C(C)C[C@]32c2ccc(=O)[nH]c2C4)CC1 | > 157 |  |  |
| CC1=C[C@H]2Cc3[nH]c(=O)ccc3[C@@]3(C1)[C@@H]2CCCN3C(=O)CN(C)CCCCCCCCCCCCN(C)CC(=O)N1CCC[C@@H]2[C@H]3C=C(C)C[C@]21c1ccc(=O)[nH]c1C3 |  | 53.4 |  |
| CC1=C[C@H]2Cc3[nH]c(=O)ccc3[C@@]3(C1)[C@@H]2CCCN3C(=O)CN(C)CCCCCCCCCCN(C)Cc1ccccn1 |  | 42 |  |
| CC1=C[C@H]2Cc3[nH]c(=O)ccc3[C@@]3(C1)[C@@H]2CCCN3CCCN(C)CCCCCCCCN(C)CCCN1CCC[C@@H]2[C@H]3C=C(C)C[C@]21c1ccc(=O)[nH]c1C3 |  | 40.6 |  |

| SMILES | Ratio IC50 (Rattus norvegicus) | IC50 (Acetylcholinesterase) [nM] | also measured |
| --- | --- | --- | --- |
| CC1=C[C@H]2Cc3[nH]c(=O)ccc3[C@@]3(C1)[C@@H]2CCCN3CCCN1CCN(CCCN2CCC[C@@H]3[C@H]4C=C(C)C[C@]32c2ccc(=O)[nH]c2C4)CC1 |  | 202 |  |
| CC1=C[C@H]2Cc3[nH]c(=O)ccc3[C@@]3(C1)[C@@H]2CCCN3CCN(C)CCCCCCCCN(C)CCN1CCC[C@@H]2[C@H]3C=C(C)C[C@]21c1ccc(=O)[nH]c1C3 |  | 20.1 |  |
| CC1=C[C@H]2Cc3[nH]c(=O)ccc3[C@@]3(C1)[C@@H]2CCCN3C(=O)CN(C)CCCN(C)CC(=O)N1CCC[C@@H]2[C@H]3C=C(C)C[C@]21c1ccc(=O)[nH]c1C3 | 127 | 471 | IC50 (Butyrylcholinesterase): 60000 nM |
| CC1=C[C@H]2Cc3[nH]c(=O)ccc3[C@@]3(C1)[C@@H]2CCCN3C(=O)CN(C)CCCCCCCCN(C)CC(=O)N1CCC[C@@H]2[C@H]3C=C(C)C[C@]21c1ccc(=O)[nH]c1C3 | 1290 | 50.8 | IC50 (Butyrylcholinesterase): 65400 nM |
| CC1=C[C@H]2Cc3[nH]c(=O)ccc3[C@@]3(C1)[C@@H]2CCCN3C(=O)CN(C)CCCCCCN(C)CC(=O)N1CCC[C@@H]2[C@H]3C=C(C)C[C@]21c1ccc(=O)[nH]c1C3 | 846 | 76.2 | IC50 (Butyrylcholinesterase): 64500 nM |
| CC1=C[C@H]2Cc3[nH]c(=O)ccc3[C@@]3(C1)[C@@H]2CCCN3CCN(C)CCCCCCN(C)CCN1CCC[C@@H]2[C@H]3C=C(C)C[C@]21c1ccc(=O)[nH]c1C3 |  | 78.4 |  |
| CC1=C[C@H]2Cc3[nH]c(=O)ccc3[C@@]3(C1)[C@@H]2CCCN3C(=O)CN(CC(=O)N1CCC[C@@H]2[C@H]3C=C(C)C[C@]21c1ccc(=O)[nH]c1C3)C1CC1 |  | 1000 |  |
| COc1ccccc1CN(C)CCCCCCCCCCCCN(C)CC(=O)N1CCC[C@@H]2[C@H]3C=C(C)C[C@]21c1ccc(=O)[nH]c1C3 |  | 62.2 |  |
| CC1=C[C@H]2Cc3[nH]c(=O)ccc3[C@@]3(C1)[C@@H]2CCCN3C(=O)CN(C)CCCCCCCCCCCCN(C)Cc1ccc(F)cc1 |  | 309 |  |
| CC1=C[C@H]2Cc3[nH]c(=O)ccc3[C@@]3(C1)[C@@H]2CCCN3C(=O)CN(C)CCCCCCN(C)Cc1cccc2ccccc12 |  | 124 |  |
| CC1=C[C@H]2Cc3[nH]c(=O)ccc3[C@@]3(C1)[C@@H]2CCCN3C(=O)CN(C)CCN(C)CC(=O)N1CCC[C@@H]2[C@H]3C=C(C)C[C@]21c1ccc(=O)[nH]c1C3 |  | 1020 |  |
| CC1=C[C@H]2Cc3[nH]c(=O)ccc3[C@@]3(C1)[C@@H]2CCCN3CCN1CCN(CN2CCC[C@@H]3[C@H]4C=C(C)C[C@]32c2ccc(=O)[nH]c2C4)CC1 | 472 | 407 | IC50 (Butyrylcholinesterase): 192000 nM |
| CCCN(CCN1CCC[C@@H]2[C@H]3C=C(C)C[C@]21c1ccc(=O)[nH]c1C3)CCN1CCC[C@@H]2[C@H]3C=C(C)C[C@]21c1ccc(=O)[nH]c1C3 |  | 1010 |  |
| CC1=C[C@H]2Cc3[nH]c(=O)ccc3[C@@]3(C1)[C@@H]2CCCN3C(=O)CN(C)CCCCCCCCCCN(C)Cc1ccc(F)cc1 | 67 | 52 | IC50 (Butyrylcholinesterase): 3480 nM |
| CC1=C[C@H]2Cc3[nH]c(=O)ccc3[C@@]3(C1)[C@@H]2CCCN3C(=O)CN(C)CCCCCCCCCCCCN(C)Cc1ccccn1 |  | 65.8 |  |
| CC1=C[C@H]2Cc3[nH]c(=O)ccc3[C@@]3(C1)[C@@H]2CCCN3C(=O)CN1CCCN(CC(=O)N2CCC[C@@H]3[C@H]4C=C(C)C[C@]32c2ccc(=O)[nH]c2C4)CC1 | 838 | 204 |  |
| CC1=C[C@H]2Cc3[nH]c(=O)ccc3[C@@]3(C1)[C@@H]2CCCN3CCN(CCN1CCC[C@@H]2[C@H]3C=C(C)C[C@]21c1ccc(=O)[nH]c1C3)C1CC1 |  | 695 |  |
| CCCN(CC(=O)N1CCC[C@@H]2[C@H]3C=C(C)C[C@]21c1ccc(=O)[nH]c1C3)CC(=O)n1c2c(ccc1=O)[C@@]13CC(C)=C[C@@H](C2)[C@H]1CCCN3 |  | 157 |  |
| CC1=C[C@H]2Cc3[nH]c(=O)ccc3[C@@]3(C1)[C@@H]2CCCN3CCN(C)CCCN(C)CCN1CCC[C@@H]2[C@H]3C=C(C)C[C@]21c1ccc(=O)[nH]c1C3 |  | 416 |  |
| CC1=C[C@H]2Cc3[nH]c(=O)ccc3[C@]3(C1)NCCC[C@H]23 | 12 |  |  |
